Experimental data published in ChEMBL document CHEMBL1127066, “Discovery and structure-activity relationship of a series of 1-carba-1-dethiacephems exhibiting activity against methicillin-resistant Staphylococcus aureus” (J Med Chem, 1993).
Values after ≈ are worked out from the molar mass of the structure shown.

Legend:
[1] = system: Haemophilus influenzae; test: In vitro antimicrobial activity against Haemophilus influenzae C.L. strain; assay type: functional
[2] = system: Staphylococcus aureus; test: Minimum inhibitory concentration against heteroresistant strain of Staphylococcus aureus 430 in the absence of NaCl; assay type: functional
[3] = system: Staphylococcus aureus; test: In vitro antimicrobial activity against Staphylococcus aureus S13E strain; assay type: functional
[4] = system: Pseudomonas aeruginosa; test: In vitro antimicrobial activity against Pseudomonas X239 strain; assay type: functional
[5] = system: Staphylococcus aureus; test: In vitro antimicrobial activity against Staphylococcus aureus X1.1 strain; assay type: functional
[6] = system: Staphylococcus aureus; test: Minimum inhibitory concentration against sensitive strain of Staphylococcus aureus 446 in the absence of NaCl; assay type: functional
[7] = system: Enterobacter cloacae; test: In vitro evaluation of antimicrobial activity against Enterobacter cloacae EB5 strain; assay type: functional
[8] = system: Klebsiella; test: In vitro antimicrobial activity against Klebsiella X26 strain; assay type: functional
[9] = organism: Mus musculus; test: In vitro plasma protein binding was evaluated using ICR mouse at 20 ug/mL; assay type: ADME
Procedure, shortened: (§1)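 Binding was measured by ultrafiltration (Centrifree micropartition) in pooled plasma (ICR mouse, Sprague–Dawley rat, rhesus monkey or human) at a drug concentration of 20 μg/mL.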

[10] = system: Escherichia coli; test: In vitro evaluation of antimicrobial activity against Escherichia coli EC14 strain; assay type: functional
[11] = system: Staphylococcus aureus; test: Minimum inhibitory concentration against homoresistant strain of Staphylococcus aureus 447 in the absence of NaCl; assay type: functional
[12] = system: Staphylococcus aureus; test: In vitro antimicrobial activity against Staphylococcus aureus X400 strain; assay type: functional
[13] = system: Staphylococcus aureus; test: Minimum inhibitory concentration against heteroresistant strain of Staphylococcus aureus 430 in 4% of NaCl; assay type: functional
[14] = system: Staphylococcus aureus; test: Minimum inhibitory concentration against methicillin-resistant Staphylococcus aureus 430 (MRSA) in vitro using trypticase soy broth (TSB) with 4% NaCl; assay type: functional
[15] = system: Pseudomonas aeruginosa; test: Antimicrobial activity against Pseudomonas PS18 strain; assay type: functional
[16] = organism: Rattus norvegicus; test: In vitro plasma protein binding was evaluated using Sprauge-Dawley rat at 20 ug/mL; assay type: ADME; procedure, shortened: as §1
[17] = system: Staphylococcus aureus; test: Minimum inhibitory concentration against methicillin-resistant Staphylococcus aureus 430 (MRSA) in vitro using trypticase soy broth (TSB); assay type: functional
[18] = system: Staphylococcus aureus; test: Minimum inhibitory concentration against sensitive strain of Staphylococcus aureus 446 in 4% of NaCl; assay type: functional
[19] = system: Staphylococcus epidermidis; test: In vitro antimicrobial activity against Staphylococcus epidermidis 270 strain; assay type: functional
[20] = Tested against penicillin binding protein 2a (PBP2a) enzyme.
[21] = system: Staphylococcus aureus; test: Minimum inhibitory concentration against homoresistant strain of Staphylococcus aureus 447 in 4% of NaCl; assay type: functional
[22] = system: Streptococcus pneumoniae; test: In vitro antimicrobial activity against Streptococcus pneumoniae PARK strain; assay type: functional
[23] = organism: Homo sapiens; test: In vitro plasma protein binding was evaluated by using Human plasma at 20 ug/mL; assay type: ADME; procedure, shortened: as §1
[24] = system: Staphylococcus epidermidis; test: In vitro antimicrobial activity against Staphylococcus epidermidis 222 strain; assay type: functional
[25] = system: Rhesus monkey; test: In vitro plasma protein binding was evaluated by using rhesus monkey at 20 ug/mL; assay type: ADME, Macaca mulatta; procedure, shortened: as §1

SMILES	MIC [1] [µg/mL]	MIC [2] [µg/mL]	MIC [3] [µg/mL]	MIC [4] [µg/mL]	MIC [5] [µg/mL]	MIC [6] [µg/mL]	MIC [7] [µg/mL]	MIC [8] [µg/mL]	MIC [10] [µg/mL]	MIC [11] [µg/mL]	MIC [12] [µg/mL]	MIC [13] [µg/mL]	MIC [14] [µg/mL]	MIC [15] [µg/mL]	Bound [16] [%]	MIC [17] [µg/mL]	MIC [19] [µg/mL]	IC50 [20] [µg/mL]	MIC [22] [µg/mL]	MIC [24] [µg/mL]	also measured
Nc1nc(/C(=N\OCCF)C(=O)N[C@@H]2C(=O)N3C(C(=O)[O-])=C(Sc4nc5ccc([N+](=O)[O-])cc5s4)CC[C@H]23)cs1.[Na+]	0.03	1	2	> 128	0.06	0.25	1	0.06	0.25	1.9	2	1	1	64	98.3	0.5	0.5	0.85	< 0.008	0.5	Bound [9]: 96.9%; MIC [18]: 0.25 µg/mL; MIC [21]: 1.9 µg/mL; Bound [23]: > 99.2%
CO/N=C(\C(=O)N[C@@H]1C(=O)N2C(C(=O)O)=C(COC(C)=O)CS[C@H]12)c1csc(N)n1 [CEFOTAXIME]	0.015 (≈ 0.0329 µM)		8 (≈ 17.6 µM)	8 (≈ 17.6 µM)	2 (≈ 4.39 µM)		0.25 (≈ 0.549 µM)	< 0.008	0.03 (≈ 0.0659 µM)		64 (≈ 141 µM)			16 (≈ 35.1 µM)	88.5		8 (≈ 17.6 µM)		0.015 (≈ 0.0329 µM)	2 (≈ 4.39 µM)	
Nc1nc(/C(=N\OCCF)C(=O)N[C@@H]2C(=O)N3C(C(=O)[O-])=C(Sc4nncs4)CC[C@H]23)cs1.[Na+]	0.015		16	> 128	0.125		0.5	0.015	0.03		64			32	63.1		0.06		< 0.008	0.5	Bound [25]: 49.1%; Bound [9]: 36.2%; Bound [23]: 36%
COc1cccc(OC)c1C(=O)N[C@@H]1C(=O)N2[C@@H]1SC(C)(C)[C@@H]2C(=O)O [METHICILLIN]	4 (≈ 10.5 µM)	8 (≈ 21 µM)	8 (≈ 21 µM)	> 128	2 (≈ 5.26 µM)	1 (≈ 2.63 µM)	> 128	32 (≈ 84.1 µM)	> 128	> 512	64 (≈ 168 µM)	256 (≈ 673 µM)	256 (≈ 673 µM)	> 128		8 (≈ 21 µM)	4 (≈ 10.5 µM)	456 (≈ 1200 µM)	0.5 (≈ 1.31 µM)	4 (≈ 10.5 µM)	MIC [18]: 1 µg/mL (≈ 2.63 µM); MIC [21]: > 512 µg/mL
CCOc1ccc2ccccc2c1C(=O)N[C@@H]1C(=O)N2[C@@H]1SC(C)(C)[C@@H]2C(=O)O [NAFCILLIN]		1 (≈ 2.41 µM)				0.25 (≈ 0.603 µM)				128 (≈ 309 µM)		64 (≈ 154 µM)	32 (≈ 77.2 µM)			0.25 (≈ 0.603 µM)		200 (≈ 483 µM)			MIC [18]: 0.25 µg/mL (≈ 0.603 µM); MIC [21]: 128 µg/mL (≈ 309 µM)
Nc1nc(/C(=N\OCCF)C(=O)N[C@@H]2C(=O)N3C(C(=O)[O-])=C(Sc4nccs4)CC[C@H]23)cs1.[Na+]	< 0.008		16	128	0.25		1	< 0.008	0.125		64			32			4		< 0.008	0.5	
Nc1nc(/C(=N\OCCF)C(=O)N[C@@H]2C(=O)N3C(C(=O)[O-])=C(Sc4nc5ccccc5o4)CC[C@H]23)cs1.[Na+]	0.03		2	32	0.125		1	0.015	0.25		64			32			2		< 0.008	1	
Nc1nc(/C(=N\OCCF)C(=O)N[C@@H]2C(=O)N3C(C(=O)[O-])=C(Sc4nc5ccccc5s4)CC[C@H]23)cs1.[Na+]	0.03		4	16	0.125		1	0.03	0.25		4		1	128		0.5	0.5	3.5	< 0.008	0.25	
Cn1c(SC2=C(C(=O)[O-])N3C(=O)[C@@H](NC(=O)/C(=N/OCCF)c4csc(N)n4)[C@H]3CC2)n[nH]c(=O)c1=O.[Na+]	0.03		64	32	0.5		0.5	0.06	0.06		128			32			8		0.015	2	
Nc1nc(/C(=N\OCCF)C(=O)N[C@@H]2C(=O)N3C(C(=O)[O-])=C(Sc4nc(-c5ccccn5)cs4)CC[C@H]23)cs1.[Na+]	0.03		16	32	0.25		2	0.03	0.5		32			64			2		< 0.008	0.5	
